In ChEMBL document CHEMBL3997810, “A Novel Potent Anticancer Compound Optimized from a Natural Oridonin Scaffold Induces Apoptosis and Cell Cycle Arrest through the Mitochondrial Pathway” (J Med Chem, 2017):
The source made the active and inactive calls. The rule behind the calls is not given here.

Tests used:
MCF7 [1] = test: Induction of apoptosis in human MCF7 cells assessed as live cells at 1 uM after 24 hrs by Annexin-V FITC/propidium iodide staining based flow cytometry (reference value: 97%); format: functional
Mus musculus [2] = test: Toxicity in Balb/c nude mouse xenografted with human MCF7 cells assessed as changes in body weight at 20 mg/kg/day, iv for 4 weeks measured once in 2 days during compound dosing; format: organism-based; details: in vivo
Method in brief: (§1)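 Mice received 1 × 10^6 tumor cells subcutaneously in the right flank: MCF-7 in male BALB/c nude mice aged six weeks, H22 in male ICR mice aged five weeks. After 7 d they were randomized (six or eight per group). Dosing was 20 mg/kg iv daily in 10% DMF/2% poloxamer/88% saline for 21 or 28 days; saline control. Body weight was recorded every 2 days.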

MCF7 [3] = test: Downregulation of cdc2 protein expression in human MCF7 cells after 48 hrs by Western blot method; format: functional, cell-based
Method in brief: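 MCF-7 cells exposed to 0–1 μM compound for 48 h, then lysed on ice. Lysate (20 μg protein) run on 8–12% SDS-PAGE and transferred to PVDF. Probed overnight at 4 °C with primary antibodies, then fluorescent secondaries. Band densities normalized to β-actin. Mean ± SD of three independent experiments.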

MCF7 [4] = test: Induction of apoptosis in human MCF7 cells assessed as live cells at 0.5 uM after 24 hrs by Annexin-V FITC/propidium iodide staining based flow cytometry (reference value: 97%); format: functional
Mus musculus [5] = test: Cardiotoxicity in Balb/c nude mouse xenografted with human MCF7 cells assessed as morphological changes in heart at 20 mg/kg/day, iv for 4 weeks by hematoxylin and eosin staining based microscopic method; format: toxicity, organism-based; details: in vivo, 672 h
Method in brief: (§2)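 Male BALB/c nude mice (6 weeks old) carrying subcutaneous MCF-7 xenografts (1 × 10^6 cells). Dosed iv 20 mg/kg daily for 28 days in 10% DMF/2% poloxamer/88% saline; six mice per group. Organs then fixed in 4% paraformaldehyde, paraffin-embedded, cut at 5 μm, stained with Harris hematoxylin and eosin-phloxine, and examined by light microscopy.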

MCF7 [6] = test: Induction of apoptosis in human MCF7 cells after 24 hrs by Annexin-V FITC/propidium iodide staining based flow cytometry; format: functional, cell-based
Bel-7402 [7] = test: Antiproliferative activity against human Bel7402 cells after 72 hrs by MTT assay; format: functional, cell-based; details: Bel-7402, 72 h
Method in brief: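 MGC-803 and MCF-7 cells grown in DMEM (MCF-7 with 1× NEAA); Bel-7402 and K562 grown in RPMI 1640; all media with 10% FBS. Cells seeded at 3500/well, pre-incubated 24 h, then exposed to compounds in fresh medium (DMSO ≤0.25%) for 72 h at 37 °C. MTT read-out at 570 nm. Quadruplicate wells, repeated three times; means ± SD (n = 3).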

MCF7 [8] = test: Cell cycle arrest in human MCF7 cells assessed as accumulation at S phase at 0.25 uM after 48 hrs by propidium iodide staining based flow cytometry (reference value: 37.18%); format: functional
Method in brief: (§3)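 MCF-7 cells, 5 × 10^4 per well, seeded overnight, then exposed to 0.125–1 μM compound, or DMSO, for 48 h. Ethanol-fixed (70%, −20 °C, 12 h) and stained with PI/RNase at 37 °C for 30 min. Phase distribution determined by flow cytometry.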

MCF7 [9] = test: Induction of mitochondrial membrane potential depolarization in human MCF7 cells assessed as ratio of red fluorescence to green fluorescence at 1 uM after 36 hrs by JC1 staining based fluorescence microscopic method (reference value: 1.433); format: functional
Method in brief: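 MCF-7 cells were treated with 0, 0.25, 0.5 or 1 μM for 36 h and loaded with 10 μg/mL JC-1 for 30 min at 37 °C, then washed in PBS. Monomers were read at ex 490/em 535 nm and aggregates at ex 525/em 600 nm, by plate reader or fluorescence microscopy. The red/green ratio came from 10,000 cells per group, in triplicate, mean ± SD.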

MCF7 [10] = test: Induction of ROS generation in human MCF7 cells at 1 uM after 36 hrs by DCF-DA staining based flow cytometry (reference value: 3.77%); format: functional
Method in brief: (§4)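 MCF-7 cells exposed to 0–1 μM compound for 36 h, with DMSO as control; one arm pre-incubated with 2.5 mM NAC. Cells then loaded with DCF-DA at 37 °C for 15 min, harvested and resuspended in PBS. Fraction of DCF-positive cells measured by flow cytometry at Ex 480/Em 525 nm.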

Bel-7402 [11] = test: Cytotoxicity against human Bel7402 cells at 10 to 50 uM after 24 hrs by LDH assay; format: functional, cell-based
Method in brief: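 Membrane integrity assay on MCF-7 and Bel-7402 cells seeded at ~5 × 10^3 per well for 24 h, then given compounds at 10, 20 or 50 μM. Culture medium collected and assayed with CytoTox-ONE LDH reagent for 10 min, followed by stop solution. Fluorescence read at Ex 560/Em 590 nm. Expressed as percentage of unstimulated cells.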

Mus musculus [12] = test: Hepatotoxicity in Balb/c nude mouse xenografted with human MCF7 cells assessed as morphological changes in liver at 20 mg/kg/day, iv for 4 weeks by hematoxylin and eosin staining based microscopic method; format: toxicity, organism-based; details: in vivo, 672 h; method in brief: as §2
MCF7 [13] = test: Induction of ROS generation in human MCF7 cells at 1 uM after 36 hrs in presence of ROS scavenger NAC by DCF-DA staining based flow cytometry; format: functional, cell-based; method in brief: as §4
Mus musculus [14] = test: Toxicity in ICR mouse xenografted with […] cells assessed as changes in body weight at 20 mg/kg/day, iv for 3 weeks measured once in 2 days during compound dosing; format: organism-based; details: in vivo; method in brief: as §1
[15] = Antiproliferative activity against human NCI-H460/MX20 cells after 48 hrs by MTT assay; format: functional, cell-based; details: NCI-H460/MX20, 48 h
Method in brief: (§5)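 Colorimetric MTT assay. KB-3-1, NCI-H460 and Bel-7404 cells were seeded at 4000 cells/well; resistant KB/CP4, NCI-H460/MX20 and Bel-7404/CP20 were seeded at 7000 cells/well. Cells were pre-incubated 24 h at 37 °C, 5% CO2, then exposed to a compound concentration series for 48 h with DMSO ≤0.25%. Absorbance read at 570 nm. Quadruplicate wells, three repeats; means ± SD.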

Bel-7402 [16] = test: Cell cycle arrest in human Bel7402 cells assessed as accumulation at S phase at 2 uM after 48 hrs by propidium iodide staining based flow cytometry (reference value: 8.78%); format: functional
MCF7 [17] = test: Induction of apoptosis in human MCF7 cells assessed as increase in cytochrome c protein expression at 0.5 to 1 uM after 48 hrs by Western blot method; format: functional, cell-based
Method in brief: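 MCF-7 cells were treated at 0, 0.125, 0.25, 0.5 or 1 μM for 48 h, washed in ice-cold PBS and lysed on ice for 20 min. Lysates were spun at 13,000 g, 4 °C. 20 μg protein was run on SDS-PAGE and blotted to PVDF, probed overnight at 4 °C with primary antibodies, then with fluorescent secondary antibodies. Band density was expressed relative to β-actin; three independent experiments.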

KB 3-1 = test: Antiproliferative activity against human KB-3-1 cells after 48 hrs by MTT assay; format: functional, cell-based; details: KB 3-1, 48 h; method in brief: as §5
MCF7 [18] = test: Cell cycle arrest in human MCF7 cells assessed as accumulation at G1 phase at 0.25 uM after 48 hrs by propidium iodide staining based flow cytometry (reference value: 49.77%); format: functional; method in brief: as §3

IC50 (Bel-7402 [7]): 1.03 µM | IC50 (KB 3-1): 5.7 µM
Compound: C=C1C(=O)[C@]23[C@H](OC(=O)/C=C/c4ccccc4)[C@H]1CC[C@H]2[C@]12C=CCC(C)(C)[C@H]1[C@H](O)[C@]3(O)OC2
Activity (MCF7 [1]): 31.2% | Activity (Mus musculus [2]): Non-Toxic | Activity (MCF7 [3]): Dose-dependent effect | Activity (MCF7 [4]): 54.3% | Activity (Mus musculus [5]): Non-Toxic | Activity (MCF7 [6]): Dose-dependent effect | Activity (MCF7 [8]): 33.9% | Ratio (MCF7 [9]): 0.385 | Activity (MCF7 [10]): 24.31% | Activity (Bel-7402 [11]): inactive | Activity (Mus musculus [12]): Non-Toxic | Activity (MCF7 [13]): inactive | Activity (Mus musculus [14]): Non-Toxic | IC50 [15]: 13.6 µM | Activity (Bel-7402 [16]): 10.78% | Activity (MCF7 [17]): Active | Activity (MCF7 [18]): 49.37%
